From ChEMBL document CHEMBL1157559, “Synthesis and biological evaluation of novel pyrazolyl-2,4-thiazolidinediones as anti-inflammatory and neuroprotective agents” (Bioorg Med Chem, 2010)
Active and inactive are the calls of the source. The rule behind the calls is not given here.

How the values were obtained:
[1] = Acute toxicity in po dosed Swiss albino mouse after 24 hrs; format: organism-based; conditions: in vivo, read-out: ALD50
In short: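 Four groups of five Swiss albino mice (20–30 g), fasted 24 h beforehand, given compounds orally at graded doses of 0–300 mg/kg. Mortality recorded at each dose level after 24 h to estimate the acute lethal dose (ALD50).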

[2] = system: THP-1; assay: Cytotoxicity against LPS and IFN-gamma-stimulated human THP1 cells after 24 hrs; format: functional, cell-based; conditions: THP-1, 24 h
In short: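 THP-1 cells, 24-well, in DMEM-F12 with 5% FBS. Compound or DMSO added 15 min before LPS 0.5 µg/mL plus IFN-γ 150 U/mL. After 24 h, LDH release (fraction of Triton-lysed value, OD 490) and MTT were read. EC50 taken from curves of at least three independent experiments; the lower of the two assay values was reported.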

[3] = system: THP-1; assay: Inhibition of MCP1 release in human THP1 cells after 24 hrs by ELISA; format: functional, cell-based
In short: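 THP-1 cells pretreated 15 min with compound, then stimulated with LPS 0.5 µg/mL plus IFN-γ 150 U/mL. After 24 h, MCP-1 (ng/mL) measured in cell-free medium by ELISA.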

[4] = system: SH-SY5Y; assay: Antineurotoxicity in human SH-SY5Y cells assessed as inhibition human THP1 cell supernatant-induced cytotoxicity compound pretreated 24 to 48 hrs to THP1 cells measured after 72 hrs of supernatant addition; format: functional, cell-based
In short: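 THP-1 cells in DMEM-F12 with 5% FBS, pretreated 15 min with compound or DMSO, then stimulated with LPS 0.5 µg/mL plus IFN-γ 150 U/mL for 24 or 48 h. Cell-free supernatant transferred to SH-SY5Y cells plated 24 h earlier. After 72 h, viability by LDH release and MTT. IC50 from curves of at least three independent experiments.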

[5] = system: Rattus norvegicus; assay: Antiinflammatory activity in Wistar albino rat acute inflammatory model assessed as inhibition of formalin-induced paw edema at 20 mg/kg, po administered 1 hr before formalin challenge measured after 1 hr by plethysmometer relative to control; format: functional; set-up: scale not given: the % may be the effect or the level left
In short: (§1)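 Male Wistar rats, 180–200 g, groups of five. Test compound 20 mg/kg po; 1 h later 0.1 mL 2% formalin injected subplantar into left hind paw under light ether anesthesia. Paw volume by water plethysmometer at 0 and 1, 2, 3, 4 h after formalin. % inhibition = (Vt−V0)control minus (Vt−V0)treated, divided by (Vt−V0)control ×100. Mean ± SEM, ANOVA with Student–Newman–Keuls.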

[6] = system: Rattus norvegicus; assay: Antiinflammatory activity in Wistar albino rat acute inflammatory model assessed as inhibition of formalin-induced paw edema at 20 mg/kg, po administered 1 hr before formalin challenge measured after 2 hrs by plethysmometer relative to control; format: functional; set-up: scale not given: the % may be the effect or the level left; in short: as §1
[7] = system: Rattus norvegicus; assay: Antiinflammatory activity in Wistar albino rat acute inflammatory model assessed as inhibition of formalin-induced paw edema at 20 mg/kg, po administered 1 hr before formalin challenge measured after 3 hrs by plethysmometer relative to control; format: functional; set-up: scale not given: the % may be the effect or the level left; in short: as §1
[8] = system: Rattus norvegicus; assay: Antiinflammatory activity in Wistar albino rat acute inflammatory model assessed as inhibition of formalin-induced paw edema at 20 mg/kg, po administered 1 hr before formalin challenge measured after 4 hrs by plethysmometer relative to control; format: functional; set-up: scale not given: the % may be the effect or the level left; in short: as §1
[9] = system: Rattus norvegicus; assay: Antiinflammatory activity in Wistar albino rat sub-acute inflammatory model assessed as inhibition of formalin-induced paw edema at 20 mg/kg, po administered daily for 7 days by plethysmometer relative to control; format: functional; conditions: 168 h
In short: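 Rats dosed orally at 20 mg/kg daily for 7 consecutive days. 0.1 mL 2% formalin given subplantar in left hind paw under light ether 1 h after the first oral dose, with a second injection on day 3. Paw edema weight (g) measured on day 8. % inhibition = (control − treated)/control ×100. Groups of five.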

[10] = system: Rattus norvegicus; assay: Antiinflammatory activity in Wistar albino rat sub-acute inflammatory model assessed as inhibition of turpentine oil-induced granuloma pouch exudate volume at 20 mg/kg, po 1 hr before turpentine oil challenge for 7 days assessed measured on day 8; format: functional
In short: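 Male rats 120–150 g, five per group. Subcutaneous dorsal pouch made under ether with 2 mL air, then 0.5 mL turpentine oil injected. Compound 20 mg/kg po 1 h before turpentine, then daily for seven days. On day 8 exudate drawn by syringe under anesthesia and volume measured. % inhibition = (Vcontrol − Vtreated)/Vcontrol ×100.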

[11] = system: Rattus norvegicus; assay: Antiinflammatory activity in po dosed Wistar albino rat acute inflammatory model assessed as inhibition of formalin-induced paw edema administered 1 hr before formalin challenge measured after 3 hrs by plethysmometer; format: functional
In short: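 Rats dosed orally at 5, 10, 20, 40 and 50 mg/kg body weight. Edema volume inhibition measured 3 h after subplantar formalin (2%, 0.1 mL), and ED50 determined from these doses.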

[12] = system: HL-60; assay: Inhibition of phagocyte respiratory burst in human HL60 cells after 6 to 7 days by luminol-induced chemiluminescence; format: functional, cell-based
In short: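 HL-60 cells differentiated 6–7 days in DMEM-F12 with 10% FBS and 1.3% DMSO, washed into serum-free, phenol red-free medium, then held 30 min at 37 °C before compound or DMSO was added. Luminol injected, 7.5 min baseline recorded, then FMLP injected (final 1 µM; luminol 5 mM; DMSO 0.5%). Chemiluminescence recorded 30 min at 37 °C; read-out was area under the curve.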

[13] = system: SH-SY5Y; assay: Neuroprotective activity in human SH-SY5Y cells assessed as inhibition of LPS, IFN-gamma-stimulated THP1 cellular supernatant-induced cytotoxicity after 72 hrs by LDH assay; format: functional, cell-based
In short: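 SH-SY5Y cells plated 24 h, then medium replaced with supernatant from THP-1 cells stimulated with LPS + IFN-γ for 48 h. Compound added directly to the SH-SY5Y cells at the time of transfer. Cell death measured by LDH release after 72 h; 4–6 independent experiments.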

[14] = system: SH-SY5Y; assay: Neuroprotective activity in human SH-SY5Y cells assessed as inhibition of H2O2-induced cytotoxicity after 72 hrs by LDH assay; format: functional, cell-based
In short: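 SH-SY5Y cells plated in DMEM-F12 with 5% FBS. After 24 h, medium replaced with medium containing H2O2 (500 µM in methods, 250 µM in figure legend), and compound added directly at that time. Cell death measured by LDH release 72 h later.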

[15] = biological target: T1, Prostaglandin G/H synthase 1 (Ovis aries) (UniProt P05979); assay: Inhibition of ovine COX1 at 10 uM
T1 sequence (whole entry): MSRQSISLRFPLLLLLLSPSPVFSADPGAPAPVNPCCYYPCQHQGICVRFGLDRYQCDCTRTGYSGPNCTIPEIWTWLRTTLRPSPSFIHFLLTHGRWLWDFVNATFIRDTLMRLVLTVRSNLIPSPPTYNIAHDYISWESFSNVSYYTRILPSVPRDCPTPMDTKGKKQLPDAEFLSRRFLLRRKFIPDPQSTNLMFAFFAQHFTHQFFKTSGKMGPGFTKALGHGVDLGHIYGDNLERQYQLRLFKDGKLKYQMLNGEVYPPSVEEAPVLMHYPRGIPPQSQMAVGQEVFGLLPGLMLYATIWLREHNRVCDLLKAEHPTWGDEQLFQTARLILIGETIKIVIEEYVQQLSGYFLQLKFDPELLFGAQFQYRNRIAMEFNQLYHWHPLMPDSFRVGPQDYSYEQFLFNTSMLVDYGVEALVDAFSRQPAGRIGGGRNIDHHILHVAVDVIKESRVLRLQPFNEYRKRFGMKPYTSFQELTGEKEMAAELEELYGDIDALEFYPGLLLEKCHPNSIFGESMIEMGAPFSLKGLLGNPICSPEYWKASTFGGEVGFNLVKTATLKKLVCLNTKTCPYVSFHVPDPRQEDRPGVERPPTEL
In short: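 Kit assay with ovine COX-1, run per manufacturer's protocol. Read-out was percent inhibition of prostaglandin production, with compound at 10 µM and three experiments.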

[16] = system: Rattus norvegicus; assay: Gastrointestinal toxicity in Wistar albino rat assessed as hyperemia at 100 mg/kg/day, po administered twice daily for 3 days; format: organism-based; set-up: route oral; conditions: in vivo, 72 h
In short: (§2)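 Male rats 180–200 g, groups of five, fasted 12 h with water available. Compounds given orally as two equal doses at 0 and 12 h, 100 mg/kg per day, for three successive days; vehicle control 1% gum acacia. Rats killed 6 h after last dose. Stomach opened along greater curvature, washed with cold saline and inspected under 3× lens for hyperemia, hemorrhage, erosions or ulcers.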

[17] = system: Rattus norvegicus; assay: Gastrointestinal toxicity in Wistar albino rat assessed as ulceration at 100 mg/kg/day, po administered twice daily for 3 days; format: organism-based; set-up: route oral; conditions: in vivo, 72 h; in short: as §2
[18] = biological target: T2, Prostaglandin G/H synthase 2 (Homo sapiens) (UniProt P35354); conditions: at 10 µM
T2 sequence (whole entry): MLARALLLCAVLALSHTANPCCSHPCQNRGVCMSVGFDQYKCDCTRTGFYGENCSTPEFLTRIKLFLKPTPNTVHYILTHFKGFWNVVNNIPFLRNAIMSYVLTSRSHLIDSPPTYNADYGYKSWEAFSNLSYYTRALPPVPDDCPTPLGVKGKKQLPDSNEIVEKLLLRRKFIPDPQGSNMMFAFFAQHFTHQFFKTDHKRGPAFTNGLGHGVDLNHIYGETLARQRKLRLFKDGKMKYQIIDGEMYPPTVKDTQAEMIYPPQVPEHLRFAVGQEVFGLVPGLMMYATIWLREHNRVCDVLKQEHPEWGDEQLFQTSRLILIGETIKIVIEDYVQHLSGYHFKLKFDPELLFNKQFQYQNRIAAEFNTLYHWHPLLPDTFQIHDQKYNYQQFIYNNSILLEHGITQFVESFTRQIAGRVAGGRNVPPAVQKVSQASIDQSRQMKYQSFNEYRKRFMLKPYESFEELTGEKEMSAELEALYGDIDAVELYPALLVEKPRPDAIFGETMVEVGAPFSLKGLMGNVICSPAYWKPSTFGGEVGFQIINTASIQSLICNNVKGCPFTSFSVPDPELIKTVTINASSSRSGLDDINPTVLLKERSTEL

| Structure (SMILES) | LD50 at 24 h [1] | EC50 [2] | inhibition [3] | IC50 [4] | further results |
| --- | --- | --- | --- | --- | --- |
| O=C1S/C(=C\c2cn(-c3ccccc3)nc2-c2ccccc2)C(=O)N1Cc1ccc(Cl)cc1 | > 300 mg/kg | 50 µM | inactive | 80 µM |  |
| O=C1NC(=O)/C(=C/c2cn(-c3ccccc3)nc2-c2ccccc2)S1 | > 300 mg/kg | 50 µM | inactive |  | Activity [5]: 35%; Activity [6]: 38%; Activity [7]: 43%; Activity [8]: 43%; inhibition in vivo at 20 mg/kg [9]: 53%; inhibition in vivo at 20 mg/kg [10]: 53%; ED50 [11]: 21.3 mg/kg; IC50 [12]: 8 µM |
| O=C1S/C(=C\c2cn(-c3ccccc3)nc2-c2ccccc2)C(=O)N1Cc1cccc(Br)c1 | > 300 mg/kg | > 100 µM | inactive |  |  |
| C=CCN1C(=O)S/C(=C\c2cn(-c3ccccc3)nc2-c2ccc(Cl)cc2)C1=O | > 300 mg/kg | 120 µM | inactive | 10 µM | inhibition [13]: inactive; inhibition [14]: inactive; inhibition [15]: 26.5%; Activity [5]: 53%; Activity [6]: 63%; Activity [7]: 72%; Activity [8]: 66%; inhibition in vivo at 20 mg/kg [9]: 47%; inhibition in vivo at 20 mg/kg [10]: 50%; Activity [16]: Non-toxic; Activity [17]: 0%; ED50 [11]: 15.4 mg/kg; inhibition [18]: 13.6% |
| CCCN1C(=O)S/C(=C\c2cn(-c3ccccc3)nc2-c2ccc(Cl)cc2)C1=O | > 300 mg/kg | > 100 µM | inactive |  |  |
| O=C1S/C(=C\c2cn(-c3ccccc3)nc2-c2ccc(Cl)cc2)C(=O)N1Cc1ccccc1 | > 300 mg/kg | 1 µM | inactive | 8 µM |  |
| O=C1NC(=O)/C(=C/c2cn(-c3ccccc3)nc2-c2ccc(Cl)cc2)S1 | > 300 mg/kg | > 100 µM | inactive |  | Activity [5]: 41%; Activity [6]: 50%; Activity [7]: 74%; Activity [8]: 74%; inhibition in vivo at 20 mg/kg [9]: 42%; inhibition in vivo at 20 mg/kg [10]: 44%; ED50 [11]: 13 mg/kg; IC50 [12]: 0.8 µM |
| Cc1ccc(-c2cc(C(F)(F)F)nn2-c2ccc(S(N)(=O)=O)cc2)cc1 [CELECOXIB] |  | 50 µM | inactive | 5 µM | Activity [5]: 41%; Activity [6]: 50%; Activity [7]: 60%; Activity [8]: 68%; inhibition in vivo at 20 mg/kg [9]: 50%; inhibition in vivo at 20 mg/kg [10]: 54%; Activity [17]: 0%; ED50 [11]: 14.3 mg/kg |
| O=C1S/C(=C\c2cn(-c3ccccc3)nc2-c2ccc(Cl)cc2)C(=O)N1Cc1ccc(Cl)cc1 | > 300 mg/kg | 4 µM | inactive |  |  |
| O=C1S/C(=C\c2cn(-c3ccccc3)nc2-c2ccc(Cl)cc2)C(=O)N1Cc1cccc(Br)c1 | > 300 mg/kg | 5 µM | inactive | 8 µM |  |
| CCCN1C(=O)S/C(=C\c2cn(-c3ccccc3)nc2-c2ccccc2)C1=O | > 300 mg/kg | > 100 µM | inactive |  |  |
| O=C1S/C(=C\c2cn(-c3ccccc3)nc2-c2ccccc2)C(=O)N1Cc1ccccc1 | > 300 mg/kg | > 100 µM | inactive |  |  |
| COc1ccc2c(c1)c(CC(=O)O)c(C)n2C(=O)c1ccc(Cl)cc1 [INDOMETHACIN] |  |  |  |  | Activity [17]: 100% |
| C=CCN1C(=O)S/C(=C\c2cn(-c3ccccc3)nc2-c2ccccc2)C1=O | > 300 mg/kg | > 100 µM | inactive | 50 µM |  |
